According to publication PMC6028938 (Neurobiology of disease, 2018):

What was measured:
PKA pathway = conditions: postnatal day 7 ATXN1[82Q] mouse cerebellar slices; cited from earlier work
PKA = conditions: cited from earlier work
MSK = conditions: read-out: IC50 as MSK inhibitor; cited from earlier work
endogenous human ATXN1 = assay: SCA1 patient iPSC-derived neuronal cells, western blot of ATXN1; type: cell-based; conditions: 10 μM, two-day treatment
Method in brief: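 NPCs differentiated 7 days in DMEM/F12 with 100 ng/ml FGF8, 200 ng/mL SHH and 1:100 N2; β-III tubulin-stained. Treated 2 days with 10 μM test compound, lysed in Tris-Triton buffer. Western blot: MoAb-17 (1 ng/μl) for pS776, 11750 for total ATXN1, GAPDH-normalised.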

Atxn1[66Q] and Atxn1[2Q] = assay: GSK690693 treatment in Atxn1 66Q/2Q cerebellar slice cultures; type: cell-based, mouse; conditions: 10 μM
PKA CαM120A [1] = target: T1, PKA CαM120A (Mus musculus, UniProt P05132, M121A); type: biochemical
PKA CαM120A [2] = target: T1, PKA CαM120A; assay: Atxn1 2Q/2Q; type: cell-based
mice = conditions: mouse
[3] = mice, delivered in drinking water or by IP injection; cited from earlier work
CαM120A = CαM120A (Mus musculus, UniProt P05132, M121A); assay: 1-NM-PP1 delivered in vivo; conditions: cage drinking water or intra-cerebro-ventricular injections, data not shown
[4] = tested on: RFP-ATXN1[82Q] in DAOY cells; assay: Live cell imaging of DAOY cells stably expressing RFP-ATXN1[82Q]; type: cell-based, human
Method in brief: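 DAOY cells stably carrying RFP-ATXN1[82Q]-IRES-YFP, grown on 35 mm plates and moved to imaging chambers heated to 37 °C. At time zero, 10 nM test compound or DMSO vehicle was added. Brightfield and RFP images were taken every 2 minutes on an inverted fluorescence microscope.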

[5] = one day of exposure, P10 slices
[6] = 20 μM 1-NM-PP1, three-day incubation, vs no treatment or DMSO

C=C[C@@]1(C)CC(=O)[C@]2(O)[C@@]3(C)[C@@H](O)CCC(C)(C)[C@@H]3[C@H](O)[C@H](OC(C)=O)[C@@]2(C)O1 [forskolin]
dendritic morphology of cerebellar slices (PKA pathway): enhanced dendritic morphological abnormalities

CCn1c(-c2nonc2N)nc2cncc(CNC3CCNCC3)c21 [SB-747651A]
inhibitory activity towards PKA relative to MSK (less) (PKA): approximately 10 fold | IC50 (MSK): 11 nM

CCn1c(-c2nonc2N)nc2c(C#CC(C)(C)O)ncc(OC[C@H]3CCCNC3)c21 [GSK690693, 4-[2-(4-Amino-1,2,5-oxadiazol-3-yl)-1-ethyl-7-[(3S)-3-piperidinylmethoxy)-1H-imidazo[4,5-c]pyridin-4-yl]-2-methyl-3-butyn-2-ol]
reduction of endogenous ATXN1 levels (endogenous human ATXN1): 44% | IC50s for AGC kinase family members including PKA (in words) (PKA): nanomolar | S776 phosphorylation status (MoAB-17 blot) (Atxn1[66Q] and Atxn1[2Q]; by 5 days of treatment): decrease in pS776 | phosphorylation of other cerebellar proteins with PKA consensus site RRX(S/T) (pan-PKA substrates antibody) (Atxn1[66Q] and Atxn1[2Q]; by one day of treatment): Inhibition | reduction of Atxn1[2Q] level (Atxn1[66Q] and Atxn1[2Q]; five days): 68% | reduction of Atxn1[66Q] level (Atxn1[66Q] and Atxn1[2Q]; five days): 70% | reduction of Atxn1[2Q] level (Atxn1[66Q] and Atxn1[2Q]; [5]): 22% | reduction of Atxn1[66Q] level (Atxn1[66Q] and Atxn1[2Q]; [5]): 29% | reduction of Atxn1[2Q] level (Atxn1[66Q] and Atxn1[2Q]; three days): 54% | reduction of Atxn1[66Q] level (Atxn1[66Q] and Atxn1[2Q]; three days): 56% | concentration that blocks ATXN1[30Q]-S776 phosphorylation (PKA CαM120A [1]; Cα M120A cerebellar extracts as kinase source): ≤ 10 nM | amount of Atxn1[2Q] protein (PKA CαM120A [2]; 10 μM GSK690693, two days): significantly decreased | pan-PKA substrate phosphorylation (PKA CαM120A [2]; 10 μM GSK690693, two days): dramatically decreased | toxicity in vivo (mice): very toxic with treated mice having seizures

CC(C)(C)n1nc(Cc2cccc3ccccc23)c2c(N)ncnc21 [1-NM-PP1]
blood brain barrier crossing [3]: cross the blood brain barrier | inhibition of CαM120A in vivo (CαM120A): failed | inhibition of S776 phosphorylation (PKA CαM120A [1]; 10 μM 1-NM-PP1, the highest dose tested): Subtle inhibition | level of Atxn1[2Q] protein (PKA CαM120A [2]; [6]): failed to affect | phosphorylation of pan-PKA substrates (PKA CαM120A [2]; [6]): failed to affect

CN[C@@H]1C[C@H]2O[C@@](C)([C@@H]1OC)n1c3ccccc3c3c4c(c5c6ccccc6n2c5c31)C(=O)NC4 [Staurosporine]
RFP-ATXN1[82Q] signal ([4]; 10 nM staurosporine, as early as two minutes post-treatment, continued to decrease out to six minutes, 37 °C): substantially diminished | fluorescently tagged ATXN1[82Q] detectability ([4]; after four minutes of exposure to staurosporine): no longer detectable
